AHR act – human AHR activation; P35869; AHR-responsive luciferase reporter cells, luminescence; activation, % at 5 µM; hit rate 2.5% among 320,000; AID 2796; in the data active = activation above about 47%;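 also: 0% = vehicle wells and 100% = reference agonist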
TbMetRS inhib – Trypanosoma brucei MetRS inhibition | hit rate 0.4% among 360,000 | purified T. brucei MetRS, ATP depletion, Kinase-Glo luminescence | inhibition, % at 11.9 µM | AID 624268;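 active = inhibition above a per-plate cutoff of the control wells' mean inhibition plus 3 SD, cut at about 5.5% in these data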;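 also: 0% = DMSO wells median and 100% = median of wells with control inhibitor compound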
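Material – parasite MetRS enzyme · Medium – HEPES-MgCl2-KCl buffer plus DTT, spermine, BSA, pyrophosphatase · Reagent – ATP, methionine and E. coli bulk tRNA substrates · Times – 15 min enzyme-compound preincubation, 2 h reaction, 10 min detection, 25 °C · Measured by – luminescence of leftover ATP · Evaluation – percent inhibition relative to median high and low control wells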
m5-HT2A agonist – activates the mouse 5-HT2A serotonin receptor. P35363. CHO-K1 mHTR2A beta-arrestin complementation, luminescence; percent of 30 µM serotonin response. activation, % at 7.6 µM. hit rate 0.66% among 360,000. AID 624169;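 active = activation above a run cutoff, the mean activation of all tested compounds plus 3 SD, cut at about 14% in these data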;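 also: 0% = plate median of compound wells and 100% = 30 µM serotonin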
Target sequence (P35363 whole entry, looked up): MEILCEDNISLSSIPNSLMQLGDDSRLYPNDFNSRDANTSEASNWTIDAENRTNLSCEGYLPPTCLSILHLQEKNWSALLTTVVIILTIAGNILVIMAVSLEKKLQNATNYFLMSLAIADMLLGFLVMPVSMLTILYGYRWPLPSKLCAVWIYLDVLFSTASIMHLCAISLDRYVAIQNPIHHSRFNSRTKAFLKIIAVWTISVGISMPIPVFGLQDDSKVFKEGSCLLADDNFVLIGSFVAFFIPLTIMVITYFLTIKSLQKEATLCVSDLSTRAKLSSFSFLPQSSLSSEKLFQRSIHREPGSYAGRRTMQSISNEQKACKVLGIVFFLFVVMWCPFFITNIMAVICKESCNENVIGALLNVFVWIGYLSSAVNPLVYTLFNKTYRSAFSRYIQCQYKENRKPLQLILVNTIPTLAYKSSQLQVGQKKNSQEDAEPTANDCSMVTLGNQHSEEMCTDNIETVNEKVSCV
AI-2 QS modul – Vibrio harveyi AI-2 quorum sensing modulation; Vibrio harveyi JMH597 AI-2 luminescence/OD600 ratio, 9 h; active compounds read low; strain lacks LuxN and CqsS sensors; 0 = neutral-control median; activity change, % at 7.5 µM; hit rate 0.4% among 300,000; AID 2094; in the data active = activity change below about -75%, passing the limit was not always enough;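 also: luminescence divided by OD600 gain over 9 h not by final OD600 alone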
MsrA act – activates bovine MsrA enzyme; activation, % at 10.6 µM; purified bovine MsrA, absorbance read-out; hit rate 0.3% among 360,000; AID 602163; in the data active = activation above about 7.5%;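 also: 0% = vehicle and 100% = reference activator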
MsrA inh – inhibitors of bovine MsrA. hit rate 0.75% among 360,000. purified bovine MsrA, absorbance read-out. inhibition, % at 15.5 µM; in the data active = inhibition above about 4.5%;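 also: 0% = vehicle wells with enzyme and 100% = reference inhibitor wells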
AHR act cf – confirmation of human aryl hydrocarbon receptor activators; shares compounds with AHR act; human cells, AHR-responsive luciferase reporter, luminescence; activation, % at 9 µM; hit rate 87% among 2,300; AID 2845; in the data active = activation above about 49%;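 also: HepG2 hepatoma cells carrying a DRE-driven firefly luciferase reporter; 0% = vehicle wells and 100% = reference agonist wells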
PXR act counter – counter-screen for AHR activators: human PXR activators; hit rate 88% among 2,300; cell-based PXR reporter, luciferase luminescence; AID 434939; shares compounds with AHR act; activation, % at 11.6 µM; in the data active = activation above about 11%;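 also: human hepatoma DPX-2 cells expressing full-length human PXR; 0% = DMSO and 100% = reference agonist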
Starred values were filed as active, the others as inactive; x = no result shown. Rows were chosen to be rich in hits. Some 4.4% of all compounds tested hit in one or more screens of this group.

SMILES | AHR act | TbMetRS inhib | m5-HT2A agonist | AI-2 QS modul | MsrA act | MsrA inh | AHR act cf | PXR act counter
Cc1cc(C)c2c(N)c(C(=O)c3ccc(Cl)cc3Cl)sc2n1 | 34.1 | 0.4 | -0.6 | 16.2 | -0.5 | 1.0 | x | x
Cn1c(=O)c2c(nc(N/N=C3\CCCc4ccccc43)n2Cc2ccc(F)cc2)n(C)c1=O | 94.7* | 0.6 | 4.7 | 4.8 | -1.8 | 0.3 | 88.8* | 40.3*
Clc1ccc2[nH]c3c(N4CCC5(CC4)OCCO5)ncnc3c2c1 | 98.9* | x | x | 34.5 | x | x | 56.3* | 33.2*
O=C(C1CCCCC1)N1CCC2CC1c1cc(Cl)ccc12 (stereo not drawn) | x | -0.8 | -3.0 | x | -1.4 | -0.3 | x | x
Cc1cc2n(n1)SC(Nc1ccc(F)c(Cl)c1)N2 (stereo not drawn) | 89.5* | -0.4 | -3.4 | 19.9 | -0.5 | -1.4 | 105.8* | 51.8*
CC(C)C[C@H](NC(=O)c1ccccn1)C(=O)N1CCC[C@H]1C(=O)NCc1ccccc1 | x | x | x | x | x | -0.6 | x | x
Cc1ccc(NC(=O)Nc2cnc3ccccc3c2)cc1 | 93.2* | 0.8 | -4.3 | -6.5 | -2.9 | -0.9 | 103.5* | 22.3*
c1ccc(-c2nc(NCCCn3ccnc3)c3ccccc3n2)cc1 | 81.8* | 0.5 | 13.1 | 20.4 | -0.3 | 1.1 | 89.2* | 75.6*
c1csc(-c2nc3c4ccccc4c4ccccc4c3[nH]2)c1 | 112.2* | 0.6 | 2.2 | 12.7 | 1.6 | 1.5 | 95.8* | 25.1*
Cc1noc(C)c1-c1ccc(C(=O)Nc2ccc(C(C)C)cc2)c2occc12 | x | 0.4 | 0.4 | x | 0.2 | 0.7 | x | x
CN(C(=O)c1cc([N+](=O)[O-])ccc1NCc1cccnc1)c1ccccc1 | 80.4* | 0.7 | 1.3 | 4.8 | -1.7 | 0.8 | 72.2* | 87.9*
CCn1cnc2cc(NCc3nc4ccccc4n3C)ccc21 | 93.1* | -1.2 | 4.5 | 12.2 | -6.2 | -0.8 | 65.3* | 83.3*
Cc1ccc2nc(NC(=S)NC(=O)c3ccc(OC(C)C)cc3)sc2c1 | -1.8 | 0.8 | 8.4 | 10.1 | -3.8 | 0.0 | x | x
O=C(O)c1cc(S(=O)(=O)Nc2ccc3c(c2)OCCO3)c(Cl)cc1Cl | 82.9* | -1.5 | -2.9 | 11.6 | 0.1 | -0.4 | 14.8 | 13.7*
O=C1c2ccccc2C(=O)N1CCCCn1c(=O)oc2ccccc21 | -0.8 | 0.2 | 0.9 | 3.7 | -1.4 | -0.8 | x | x
CSc1ncc(C(=O)Nc2ccc(Cl)cc2)c(C)n1 | 93.5* | 0.2 | -2.8 | 17.2 | -1.1 | 1.7 | 100.4* | x
CC(=O)c1ccc(S(=O)(=O)NCC2CCN(C(=O)C(=O)c3cc4ccccc4o3)CC2)cc1 | x | x | x | x | x | 1.5 | x | x
COC(=O)[C@]12C[C@H](CC(=O)N3CCOCC3)C(=O)N(CCc3ccc(OC)c(OC)c3)C1=C[C@H](C(C)(C)C)O[C@@H]2C | x | x | x | x | x | 0.5 | x | x
N#CC1=C(N)Oc2n[nH]c(-c3ccc(F)cc3)c2C1c1ccncc1 (stereo not drawn) | 105.6* | -0.1 | 8.1 | -5.6 | -3.6 | 1.3 | 103.5* | 17.7*
COc1ccc(CCN(C)C(=O)c2cc(-c3ccc(C)cc3)nc3ccccc23)cc1OC | 7.4 | -0.8 | -1.6 | 33.5 | -11.9 | 0.7 | x | x
COC(=O)[C@]12C[C@H](CC(=O)NCCCCc3ccccc3)C(=O)N(Cc3ccc4c(c3)OCO4)C1=C[C@H](COCc1ccccc1)O[C@@H]2C | x | x | x | x | x | 0.7 | x | x
CC(=O)Nc1cccc(NC(=O)CCc2ccccc2)c1 | 8.6 | -0.1 | 8.5 | 29.7 | -13.0 | 2.6 | x | x
COc1ccccc1C1CC(c2cccs2)=Nc2ccccc2S1 (stereo not drawn) | 102.0* | -0.2 | -2.1 | 26.9 | 4.6 | 2.4 | 93.3* | 55.0*
CN1CCCCC(NC(=O)c2cccs2)C1=O (stereo not drawn) | x | x | x | x | x | 0.6 | x | x
Cn1c(-c2ccncc2)nc2ccccc21 | -1.5 | 1.2 | 2.3 | 38.0 | -2.4 | 0.7 | x | x
SMILES | AHR act | TbMetRS inhib | m5-HT2A agonist | AI-2 QS modul | MsrA act | MsrA inh | AHR act cf | PXR act counter
Cc1cc(C)cc(Nc2nc3c([nH]2)c(=O)n(C)c(=O)n3C)c1 | 94.9* | 0.1 | -2.4 | 20.1 | -2.2 | 0.0 | 38.0 | 26.6*
COc1ccc(C(=O)Nc2ccc3ccccc3c2)c(OC)c1 | 84.6* | -1.9 | 5.0 | 10.2 | -1.5 | -0.1 | 96.5* | 9.1
O=C(N/N=C/c1sc(=O)[nH]c1-[n+]1ccc2ccccc2c1)c1ccccc1[O-] | 83.8* | 0.7 | 10.3 | 41.3 | -3.9 | 2.1 | 71.3* | 11.5*
CCCCCOC(=O)c1c(N)n(CCOC)c2nc3ccccc3nc12 | 24.5 | 0.4 | 11.2 | 9.7 | -2.3 | 2.3 | x | x
Fc1cccc(/C=N/Nc2ccc3ccccc3n2)c1 | 16.5 | -0.3 | -1.4 | 18.4 | -4.2 | 1.4 | x | x
COc1ccc(-c2[nH]c(-c3ccccc3)nc2SCC(=O)NCc2ccco2)cc1OC | 121.1* | 1.1 | -6.1 | 11.7 | -2.0 | 0.7 | 68.2* | 75.1*
Cn1cc(C=O)c2ccccc21 | 11.8 | -0.6 | -2.2 | 8.8 | -2.9 | 1.4 | x | x
Cc1ccc(C(=O)NC(=S)Nc2cccnc2Cl)cc1 | -2.5 | -0.3 | -5.9 | 20.7 | -1.3 | 0.2 | x | x
Fc1cc(Br)ccc1Nc1nc2ccccc2n2nnnc12 | 131.5* | 0.2 | -0.2 | 3.4 | -3.9 | 3.0 | 125.2* | 27.6*
c1ccc2oc(-c3ccc4nc[nH]c4c3)nc2c1 | 97.1* | -1.1 | 1.2 | 18.2 | -2.2 | -0.4 | 146.8* | 14.1*
S=C(NCc1ccco1)Nc1ccc(Br)cn1 | 81.2* | -0.3 | -0.1 | 17.8 | -3.2 | -0.4 | 59.3* | 16.5*
Clc1ccc(-c2nc(/C=N/N3CCOCC3)c3ccccn23)cc1 | 89.8* | 0.3 | -1.8 | 20.1 | -4.4 | x | 77.9* | 25.3*
Cc1ccc(C(=O)C2CCN(C(=S)NCCCOC(C)C)CC2)cc1 | -0.1 | -0.6 | -2.1 | 14.2 | -4.9 | 0.3 | x | x
COc1ccc(C(CNC(=O)c2c(C)nn(Cc3ccc(C)cc3)c2Cl)N2CCOCC2)cc1 (stereo not drawn) | 0.2 | -0.6 | 0.7 | x | -7.5 | 0.8 | x | x
CC(OC(=O)CCN=C1NS(=O)(=O)c2ccccc21)C(=O)N(C)C1CCCCC1 (stereo not drawn) | -2.0 | -0.2 | 7.7 | 10.1 | -2.1 | 0.9 | x | x
COc1ccc(-c2nc(C(N)=O)c3[nH]c(=O)n(-c4cccc(C)c4)c3n2)c(OC)c1 | 97.6* | -0.3 | 4.8 | 21.2 | -7.0 | 2.3 | 66.7* | 20.2*
O=C(/C=C/c1ccccc1)c1c[nH]c2ccccc12 | 83.8* | 4.9 | -7.5 | -10.6 | -9.1 | 1.1 | 92.6* | 31.5*
